Sampled rows, rich in hits. Any-hit rate of the full collection: about 4%.
Cl transport mod: KCC2 (human) Cl- transport modulation | 190,000 tested, 2.2% active | KCC2 cells, thallium flux FluoZin-2 fluorescence | B-score of Tl+ flux slope (higher = more flux/activation; lower = inhibition) at 10 µM | Q9H2X9;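 active = thallium flux slope and its plate-corrected score both differing from the plate sample mean at a set confidence after two filtering rounds, in either direction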;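 also: slope of fluorescence scaled to starting intensity during 10 to 20 s after thallium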
b-catenin transl: alters nuclear translocation of beta-catenin in HeLa cells; nuclear translocation activity, % at 5 µM; immunofluorescence imaging; 190,000 tested, 0.3% active; AID 1665;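 active = nuclear translocation activity above 50% at 5 µM, with a well cell count of 50 or more; inconclusive = wells under 50 cells across six images, flagged as toxic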;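 also: per-cell ratio of nuclear to cytoplasmic median beta-catenin stain intensity; plate controls were DMSO negative control for no effect and GSK-3 inhibitor IX positive control for full effect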
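Test system: human HeLa cell line; Doses: 5 µM primary, 0.02–20 µM confirmation; Incubation: 24 h compound exposure, 37°C; Detection: beta-catenin immunofluorescence imaging with DAPI; Read-out: beta-catenin nuclear/cytoplasmic ratio, % activation.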
MT stabilize HCS: microtubule stabilizers in HeLa cells; 200,000 tested, 0.83% active; AID 2205; % tubulin-high responders, % at 10 µM; HeLa tubulin immunostaining HCS, 24 h; share of cells brighter than vehicle mean+2SD;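 active = plate Z-score above 3 for both tubulin-high and condensed-nucleus cell shares, with cell loss under 80%, at 10 µM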;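 also: anti alpha tubulin signal scored within the nucleus-defined area of each cell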
WT yeast gro inh: growth inhibition of WT yeast, mitochondrial fusion screen. mitochondrial fusion phenotypic screen, WT strain. inhibition, % at 10 µM. 190,000 tested, 2.1% active. AID 1362; in the data active = inhibition above about 58%; tested in S. cerevisiae
Pf gamet viab: kills late stage P. falciparum gametocytes | P. falciparum stage V gametocytes, ATP luminescence, 24 h | inhibition, % at 10.9 µM | 150,000 tested, 0.065% active | AID 743093;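 active = inhibition above the mean plus 3 SD of compounds within the control limits, set per campaign, cut at about 38% in these data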;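 also: 0% = DMSO wells and 100% = medium only without gametocytes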
KCC2 sec1: KCC2 (human) modulation, secondary assay. shares compounds with Cl transport mod. HEK293-KCC2, thallium flux, FluoZin2 fluorescence; stronger effect = higher value. normalised thallium flux (F/F0 slope) at 10 µM. 3,700 tested, 15% active. AID 1713;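 active = thallium flux slope above the same plate's solvent-only control mean plus 3 SD; inconclusive = the two replicate wells disagree; inactive = no significant difference from solvent-only control wells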
KCC2 bumet counter: bumetanide-insensitive thallium flux in KCC2 cells with ouabain, counter-screen; shares compounds with Cl transport mod; HEK293-KCC2 + bumetanide/ouabain, thallium flux FluoZin2; stronger effect = higher value; normalized thallium flux at 10 µM; 3,700 tested, 49% active; AID 1714;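 active = thallium entry rate above the same plate's blocked-transporter control wells by more than 3 SD; inconclusive = the two repeat wells disagree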;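 also: raw slope of fluorescence over initial fluorescence between 10 and 20 s after thallium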
KCC2 sec2: confirmation of human KCC2 transport modulators. shares compounds with Cl transport mod. HEK293-KCC2, thallium flux FluoZin2 fluorescence; actives lie on both sides; F/F0 rise rate, 10–20 s post-thallium. normalized thallium flux at 10 µM. 3,700 tested, 23% active. AID 1715;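 active = thallium flux slope more than 3 SD above or below the plate's solvent-only control mean, mostly below; inconclusive = the two repeat wells disagreed; inactive = no significant shift from solvent-only controls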;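 also: raw slope with 0.1% DMSO as baseline and bumetanide as block control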
HEK293 Tl flux: counter-screen for KCC2 modulators: effect in parental HEK293 cells | shares compounds with Cl transport mod | thallium flux FluoZin2, ouabain; baseline-ratio fluorescence slope, 10–20 s after thallium | thallium flux rate (normalised fluorescence) at 10 µM | 3,700 tested, 46% active;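 active = thallium flux rate significantly above the same plate's solvent-only control wells, beyond their mean plus 3 SD; inconclusive = the two replicate wells gave conflicting results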
KCC2 retest ouab: KCC2 (human) modulation, ouabain retest; shares compounds with Cl transport mod; 3,700 tested, 48% active; raw Tl+ flux slope (below DMSO = inhibition, above = activation) at 10 µM; HEK293-KCC2, thallium flux FluoZin2 fluorescence; bidirectional: low = inhibitor, high = activator; AID 1717;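 active = thallium flux slope beyond 3 SD from same-plate DMSO control mean in most replicates, usually higher, sometimes lower; inconclusive = repeat tests gave conflicting results; inactive = no significant difference from controls in most replicates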;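 also: slope of initial-normalized fluorescence between seconds 10 and 20 after thallium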
HEK counter2: counter-screen for KCC2 modulators: effect in parental HEK293 cells; shares compounds with Cl transport mod; thallium flux FluoZin-2 fluorescence slope; thallium flux slope at 10 µM; 3,700 tested, 33% active; AID 1718;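 active = thallium flux slope above the same plate's solvent-control mean plus 3 SD in both duplicate wells; inconclusive = duplicate wells that disagreed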;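 also: run without ouabain in cells lacking the KCC2 cotransporter; slope of fluorescence scaled to its starting value between 10 and 20 s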
* hit, by the source's call; ? = inconclusive; nt = not tested or not shown.

SMILES	Cl transport mod	b-catenin transl	MT stabilize HCS	WT yeast gro inh	Pf gamet viab	KCC2 sec1	KCC2 bumet counter	KCC2 sec2	HEK293 Tl flux	KCC2 retest ouab	HEK counter2
COC(=O)c1sccc1NC(=S)NCc1ccc(Cl)cc1	160*	1	nt	nt	-27	0.07*	0.16*	0.058*	?	0.12*	0.058*
COC(=O)c1cccc(NS(=O)(=O)c2cccs2)c1C	-0.68	-3	3	17	-55	nt	nt	nt	nt	nt	nt
COC(=O)c1cc(Sc2cccc(Cl)c2Cl)ccn1	-2.9*	3	2	30	4	0.0069	0.0044	?	0.0061*	0.014*	0.01
Cc1ccc(NC(=S)N/N=C2\CCCCC2C)cc1 (stereo not given)	6.9*	-1	4	30	7	0.0059	0.032*	0.039*	0.02*	0.033*	0.022*
O=C(Cc1cccs1)N1CCCC(c2nc3c(nnn3Cc3ccccc3Cl)c(=O)[nH]2)C1 (stereo not given)	-3.7*	1	5	-3	nt	0.0067	0.0055	0.031	0.0064	0.017*	0.011
O=C1N(Cc2cccc(Cl)c2)C[C@@H]2C[C@@H](c3cccc4ncccc34)N3CCC[C@@]123	nt	0	2	9	2	0.0098	0.0052	0.036	0.0035	0.019	0.011
Cc1ccc(NC(=S)NC(=O)c2c(-c3ccccc3Cl)noc2C)cc1	5.4*	0	1	5	-1	0.0075	0.035*	0.028	0.015*	0.037*	?
CCOc1ccc(NC(=O)c2cc3c(=O)n(C)c4ccccc4c3n2C)cc1	-2	nt	4	-8	nt	0.0077	0.0067	0.033	0.0074	?	0.011
CCOC(=O)C1=C(C)Nc2ccccc2N=C1NC(=O)c1ccc(Cl)c(S(=O)(=O)N2CCCC2)c1	-1.2	2	6	-1	nt	nt	nt	nt	nt	nt	nt
O=[N+]([O-])c1ccc(/C=N/NC(=S)Nc2ccccc2C(F)(F)F)o1	21*	0	5	14	1	0.0072	0.046*	0.051*	0.027*	0.054*	0.021*
S=C(Nc1cccc(Cl)c1)NC1CCCCC1	-1	1	2	45	nt	nt	nt	nt	nt	nt	nt
O=C(/C=C/c1ccccc1Cl)c1ccc(O)cc1	0.34	23	nt	nt	nt	nt	nt	nt	nt	nt	nt
CCn1c(CNC(=O)c2ccco2)nnc1SCC(=O)Nc1ccc(Br)cc1F	1	-2	3	-3	-9	nt	nt	nt	nt	nt	nt
c1cncc(-c2nc(NCc3ccc4c(c3)OCO4)c3ccccc3n2)c1	-0.37	0	nt	nt	7	nt	nt	nt	nt	nt	nt
O=C(N/N=C/c1ccc(Br)s1)c1cccs1	112*	1	nt	nt	2	0.014*	0.086*	0.034	0.04*	0.049*	0.034*
CN(CCO)c1ncnc2c1sc1nc(N3CCOCC3)c3c(c12)CCC3	-0.38	3	nt	nt	1	nt	nt	nt	nt	nt	nt
Cc1nnc(SCC(=O)Nc2cccc(S(=O)(=O)N(C)c3ccccc3)c2)s1	-0.64	3	4	-23	-15	nt	nt	nt	nt	nt	nt
O=C(O)c1cccc2c(-c3ccccc3)c(-c3ccccc3)[nH]c12	8.6*	-2	nt	nt	3	0.0098	0.023*	0.036	?	?	0.012
O=C(NC(=S)Nc1ccc2c(c1)OCCO2)c1ccccc1F	25*	0	3	22	nt	0.0074	0.039*	0.042*	0.021*	0.038*	0.026*
Cc1cccc(Nc2nc(Cl)ncc2F)c1C	nt	nt	nt	nt	21	nt	nt	nt	nt	nt	nt
O=S1(=O)NC(=NCCOCCO)c2ccccc21	0.29	0	3	0	-19	nt	nt	nt	nt	nt	nt
Cc1ccc(C)c(NC(=S)N/N=C/C(C)c2ccccc2)c1 (stereo not given)	25*	-2	5	23	2	0.011	0.024*	0.033	?	?	0.0084
Cc1ccc2c(c1)c1nnc(SCC(=O)Nc3ccc(N(C)C)cc3)nc1n2CC(=O)O	nt	nt	nt	nt	3	nt	nt	nt	nt	nt	nt
Cc1ccc(N2C(=O)C(Cc3ccc(O)cc3)NC2=S)cc1C (stereo not given)	-3.9*	0	3	-2	-22	0.0088	0.0047	0.032	0.0074	0.023	0.01
Cc1ccc(-c2nc3ccccc3[nH]2)cc1NC(=O)c1ccc2c(c1)OCO2	nt	4	3	7	nt	nt	nt	nt	nt	nt	nt
SMILES	Cl transport mod	b-catenin transl	MT stabilize HCS	WT yeast gro inh	Pf gamet viab	KCC2 sec1	KCC2 bumet counter	KCC2 sec2	HEK293 Tl flux	KCC2 retest ouab	HEK counter2
O=C(COc1ccccc1)Nc1nnc(-c2ccc3c(c2)CCCC3)o1	8.8*	-4	4	63	nt	?	0.061*	0.035	0.024*	0.041*	0.012*
Cc1cc(C)cc(NC(=S)N(Cc2ccc(Cl)cc2)Cc2ccc(C(=O)O)cc2)c1	-0.39	0	2	12	-14	nt	nt	nt	nt	nt	nt
CC(=O)Oc1ccc(N(C(C)=O)S(=O)(=O)c2ccc(C)cc2)c2ccccc12	nt	nt	nt	nt	-37	nt	nt	nt	nt	nt	nt
COc1ccc(C(=O)N2N=C(c3ccccc3)CC2(O)C(F)(F)F)cc1 (stereo not given)	11*	-1	1	7	-19	0.0054	0.017*	0.035	0.014*	0.026*	0.017*
COc1ccc(NC(=O)c2ccc(COc3ccccc3)o2)cc1	-4.4*	-1	2	-5	-1	0.0073	0.0048	0.029	0.0064	?	0.0098
CC(C)(C)OC(=O)C[C@@H]1C/C=C\C[C@H](CC(=O)N(CCO)Cc2ccccc2)C(=O)N[C@H](C(C)(C)C)COC1=O	nt	nt	nt	nt	-10	nt	nt	nt	nt	nt	nt
COc1cccc(CNS(=O)(=O)c2cn(C)cn2)c1	7.2*	0	5	-8	13	0.0062	0.0046	0.033	0.0076	0.019	0.011
O=[N+]([O-])c1ccccc1/C=C/C=N/n1c(-c2ccccc2)n[nH]c1=S	9.3*	1	2	61*	1	0.013*	0.095*	0.033	0.011*	0.041*	0.012*
C=CCn1c(-c2ccco2)n[nH]c1=S	nt	-1	10	7	nt	0.0091	0.0066	0.036	0.0085	0.019	0.011
CCCCCCOc1ccc(/C(C)=N/NC2=NCCN2)cc1[N+](=O)[O-]	-0.029	4	4	65	-17	nt	nt	nt	nt	nt	nt
CC(=O)c1cc(NC(=O)c2ccc(Cl)cc2)c(=O)oc1/C=C/N(C)C	-3*	-3	2	1	-9	?	-0.0026*	0.021*	0.0027*	0.008*	0.0048*
COc1ccc(-n2c(Cc3cccn3C)nnc2SCC(=O)Nc2ccc(F)cc2)cc1	-3.1*	2	2	1	nt	0.0089	0.005	0.036	0.0072	0.019	0.011
CCN(CC)C(=O)Cn1ccc(NC(C)=O)nc1=O	nt	-1	nt	nt	nt	nt	nt	nt	nt	nt	nt

Source: PubChem BioAssay (several laboratories)
